According to ChEMBL document CHEMBL3259554, “Discovery, synthesis, and optimization of antimalarial 4(1H)-quinolone-3-diarylethers” (J Med Chem, 2014):
Active and inactive are the calls of the source. The calls are words filed in the database; no cut-off is given here.

Legend:
HepG2 = assay: Cytotoxicity against human HepG2 cells after 24 hrs incubation by Alamar Blue assay; type: cell-based; details: HepG2, 24 h
Outline: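 HepG2 cells grown in RPMI-1640 with 10% FBS and seeded at 2 × 10⁴ cells/well, attached overnight. Drug serially diluted from 10 mM DMSO stocks to 2.5 nM–10 μM and incubated 24–36 h. Medium then replaced and cells kept a further 24 h. Resazurin added (final 10 μM) for 3 h, fluorescence read at ex 560/em 590 nm. Run in triplicate; IC50 by nonlinear logistic regression.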

[1] = Antimalarial activity against multidrug-resistant Plasmodium falciparum Dd2 MRA-156 infected in human red blood cells assessed as suppression of parasitemia after 72 hrs by SYBR Green I-based fluorescence method; type: functional
Outline: (§1)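 Asynchronous parasites in human erythrocytes, RPMI-1640 with HEPES, hypoxanthine, glucose, glutamine, 0.5% Albumax II; 2% hematocrit, 0.2% initial parasitemia. Triplicate 2-fold dilutions from 1 μM (lower start if needed), 72 h at 37 °C under 5% O2/5% CO2/90% N2. SYBR Green I dye-detergent added, 1 h dark at room temperature, fluorescence read. EC50 averaged over at least three determinations.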

Plasmodium falciparum [2] = assay: Antimalarial activity against chloroquine-sensitive Plasmodium falciparum D6 MRA-285 infected in human red blood cells assessed as suppression of parasitemia after 72 hrs by SYBR Green I-based fluorescence method; type: functional, organism-based; details: D6 MRA-285, 72 h; outline: as §1
Plasmodium falciparum [3] = assay: Antimalarial activity against atovaquone-resistant clinical isolate Plasmodium falciparum TM90-C2B infected in human red blood cells assessed as suppression of parasitemia after 72 hrs by SYBR Green I-based fluorescence method; type: functional, organism-based; outline: as §1
Plasmodium yoelii [4] = assay: Antimalarial activity against Plasmodium yoelii MR4 MRA-428 infected in mouse CF1 assessed as dose required to achieve cure measured as 30 days survival administered through oral gavage once daily for 4 days; type: functional
Outline: (§2)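 P. yoelii-infected mice, randomly grouped in fours; dosing began day after inoculation (day 1), once daily by oral gavage in PEG-400 for four successive days; initial doses 0.1, 0.3, 1.0, 3.0, 10 mg/kg/day, range adjusted as needed. Day-5 Giemsa-smear parasitemia vs drug-free controls; ED50 derived graphically. Cure = parasite free 30 days after last dose; cure dose termed non-recrudescence dose.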

Plasmodium yoelii [5] = assay: Antimalarial activity against Plasmodium yoelii MR4 MRA-428 infected in mouse CF1 assessed as reduction on parasite burden administered through oral gavage once daily for 4 days; type: functional; outline: as §2
[6] = Inhibition of human cytochrome bc1 complex derived from HEK293 cell mitochondria using 50 uM decylubiquinol as substrate
Outline: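 Mitochondria isolated from HEK-293 cells by Dounce homogenization and differential centrifugation, dispersed in 2 mg/mL dodecyl maltoside for 45 min on ice, then clarified. Baseline-subtracted initial rates expressed as a fraction of uninhibited control.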

Liver microsome [7] = assay: Metabolic stability in rat liver microsomes; type: ADME
Outline: (§3)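 Compound at 1 μM incubated at 37 °C with liver microsomes (0.4 mg protein/mL) in 0.1 M phosphate pH 7.4. Started with an NADPH-regenerating system plus MgCl₂ and quenched with cold acetonitrile at time points up to 60 min. Parent loss followed by LC-MS and fitted to first-order decay to give half-life and intrinsic clearance. E_H used liver blood flow of 20.7 (human) or 55.2 (rat) mL/min/kg.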

Liver microsome [8] = assay: Metabolic stability in human liver microsomes; type: ADME; outline: as §3
Plasmodium yoelii [9] = assay: Antimalarial activity against Plasmodium yoelii MR4 MRA-428 infected in mouse CF1 assessed as reduction on parasite burden at 64 mg/kg administered through oral gavage once daily for 4 days; type: functional, organism-based; parameters: dose 64 mg/kg
Outline: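 P. yoelii model in mice, randomized into groups of four. Oral gavage in PEG-400 once daily for four successive days, starting the day after inoculation. Giemsa-stained blood smears read microscopically on day 5. Parasite burden compared with drug-free controls. Animals parasite free 30 days after the last dose counted as cured.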

[10] = Inhibition of cytochrome bc1 complex isolated from trophozoite stage Plasmodium falciparum
Outline: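 P. falciparum mitochondrial preparation assayed for cytochrome c reductase at 35 °C in a stirred cuvette. Buffer: 100 μM decylubiquinol, 100 μM horse heart cytochrome c, 0.1 mg/mL dodecyl maltoside, 60 mM HEPES pH 7.4, 10 mM malonate, 1.0 mM EDTA, 2.0 mM KCN. Baseline subtracted from the initial rate; activity expressed as a fraction of uninhibited control.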

[11] = Selectivity ratio of IC50 for human cytochrome bc1 complex to EC50 for Plasmodium falciparum cytochrome bc1 complex

SMILES	IC50 (HepG2) [µM]	EC50 [1] [nM]	EC50 (Plasmodium falciparum [2]) [nM]	EC50 (Plasmodium falciparum [3]) [nM]	NRD (Plasmodium yoelii [4])	ED50 (Plasmodium yoelii [5]; MR4 MRA-428, po, 96 h) [mg/kg/day]	IC50 [6] [µM]	Stability (Liver microsome [7])	Stability (Liver microsome [8])	ED50 (Plasmodium yoelii [5])	Activity (Plasmodium yoelii [9])	EC50 [10] [nM]	Ratio IC50/EC50 [11]	ED90 (Plasmodium yoelii [5]; MR4 MRA-428, po, 96 h) [mg/kg/day]	IC50 [10] [nM]
COc1cc2[nH]c(C)c(-c3ccc(Oc4ccc(OC(F)(F)F)c(F)c4)cc3)c(=O)c2cc1Cl	> 10	12	12	5.8											
COc1cc2[nH]c(C)c(-c3ccc(Oc4ccc(OC(F)(F)F)cc4)cn3)c(=O)c2cc1Cl	> 10	0.5	0.4	0.2	>3 mg/kg/day	< 1									
COc1cc2[nH]c(C)c(-c3ccc(Oc4ccc(C(F)(F)F)cn4)cc3)c(=O)c2cc1Cl	> 10	6.8	8.1	4.1											
Cc1[nH]c2ccc(F)cc2c(=O)c1-c1ccc(Oc2ccc(OC(F)(F)F)cc2)cc1	> 10	2.4	1.5	1.7	3 mg/kg/day	0.1	> 10	Stable	Stable						
Cc1[nH]c2ccc(F)cc2c(=O)c1-c1ccc(Oc2ccc(OC(F)(F)F)cc2)nc1	> 10	13	13	11											
Cc1[nH]c2ccccc2c(=O)c1-c1ccc(Oc2ccc(OC(F)(F)F)cc2)nc1	> 10	5.8	3	4.3											
CCCCCCCc1c(C)nc2cc(OC)ccc2c1O	> 10	3.1	3.8	11	inactive		> 10			inactive					
COc1cc2[nH]c(C)c(-c3ccc(Oc4ccc(Cl)cc4)cc3)c(=O)c2cc1Cl	> 10	1.8	1.9	1.2	>0.3 mg/kg/day	0.05									
Cc1[nH]c2ccc(Cl)cc2c(=O)c1-c1ccc(Oc2ccc(OC(F)(F)F)cc2)cc1	> 10	5.6	3.2	2.3	>3 mg/kg/day	0.2	> 10	Stable	Stable						
COc1ccc2c(=O)c(-c3ccc(Oc4ccc(OC(F)(F)F)cc4)cc3)c(C)[nH]c2c1	> 10	3.4	1.7	2.3			> 10	Unstable	Unstable						
Cc1[nH]c2ccc(Cl)cc2c(=O)c1-c1ccc(Oc2ccc(OC(F)(F)F)cc2)nc1	> 10	6.1	3.6	1.5											
COc1cc2[nH]c(C)c(-c3ccc(Oc4ccc(OC(F)(F)F)cc4)cc3)c(=O)c2cc1F	> 10	1.4	1.4	0.5		0.05	> 10	Stable	Stable						
COc1cc2[nH]c(C)c(-c3ccc(Oc4ccc(F)c(OC(F)(F)F)c4)cc3)c(=O)c2cc1Cl	> 10	0.5	0.4	0.3	>3 mg/kg/day	0.06									
COc1cc2[nH]c(C)c(-c3ccc(Oc4cccc(OC(F)(F)F)c4)cc3)c(=O)c2cc1Cl	> 10	0.03	0.03	< 0.03	>3 mg/kg/day	> 3									
CCN(CC)CCCC(C)Nc1ccnc2cc(Cl)ccc12 (stereo unspecified) [CHLOROQUINE]					>64 mg/kg/day	2.2					inactive				
COc1cc2[nH]c(C)c(-c3ccc(Oc4ccc(F)cc4)cc3)c(=O)c2cc1Cl	> 10	3.8	0.8		>3 mg/kg/day	< 1									
COc1cc2[nH]c(C)c(-c3ccc(Oc4ccccc4)cc3)c(=O)c2cc1F	> 10	43	40	8.5											
COc1cc2[nH]c(C)c(-c3ccc(Oc4ccc(OC(F)(F)F)cc4)cc3)c(=O)c2cc1Cl	> 10	2.5	2.2	1.4	0.3 mg/kg/day	0.02	> 10	Stable	Stable			0.56	> 20000	0.06	
O=C1C(O)=C([C@H]2CC[C@H](c3ccc(Cl)cc3)CC2)C(=O)c2ccccc21 [ATOVAQUONE]	> 10	0.1	0.1	7700			0.41								2
COc1cc2[nH]c(C)c(-c3ccc(Oc4ccc(OC(F)(F)F)cc4)nc3)c(=O)c2cc1Cl	> 10	0.2	0.3	0.4	>3 mg/kg/day	0.3									
Cc1[nH]c2ccccc2c(=O)c1-c1ccc(Oc2ccc(OC(F)(F)F)cc2)cc1	> 10	5.9	4.1	7.5	3 mg/kg/day	0.1	1.9								8.9
CCCCCCCc1c(C)[nH]c2cc(OC)c(Cl)cc2c1=O		2.3	1.4	0.8			> 10								
COc1cc2[nH]c(C)c(-c3cnc(Oc4ccc(OC(F)(F)F)cc4)nc3)c(=O)c2cc1Cl	> 10	> 2500	> 2500	> 2500											
Cc1[nH]c2ccccc2c(=O)c1-c1ccc(Oc2ccccc2)cc1	> 10	12	8.4	7.2											
COc1cc2[nH]c(C)c(-c3ccc(Oc4ccc(C(F)(F)F)cc4)cc3)c(=O)c2cc1Cl	> 10	0.3	0.3	0.05	1 mg/kg/day	0.03									
